Experimental data pooled from the literature.
HTR2B: 5-hydroxytryptamine receptor 2B (HTR2B, Homo sapiens, UniProt P41595)

| Structure (SMILES) | target | effect on | mode | method | tested at | quantity | value |
| --- | --- | --- | --- | --- | --- | --- | --- |
| CC[C@H](C)[C@H](NC(=O)[C@H](CO)NC(=O)[C@H](Cc1ccc(O)cc1)NC(=O)[C@H](CC(=O)O)NC(=O)[C@H](CO)NC(=O)[C@@H](NC(=O)[C@H](Cc1ccccc1)NC(=O)[C@@H](NC(=O)CNC(=O)[C@H](CCC(=O)O)NC(=O)[C@@H](C)NC(=O)[C@@H](N)Cc1ccc(O)cc1)[C@@H](C)O)[C@@H](C)CC)C(=O)N[C@@H](C)C(=O)N[C@@H](CCSC)C(=O)N[C@@H](CC(=O)O)C(=O)N[C@@H](CCCCN)C(=O)N[C@H](C(=O)N[C@@H](Cc1c[nH]cn1)C(=O)N[C@@H](CCC(N)=O)C(=O)N[C@@H](CCC(N)=O)C(=O)N[C@@H](CC(=O)O)C(=O)N[C@@H](Cc1ccccc1)C(=O)N[C@H](C(=O)N[C@@H](CC(N)=O)C(=O)N[C@@H](Cc1c[nH]c2ccccc12)C(=O)N[C@@H](CC(C)C)C(=O)N[C@@H](CC(C)C)C(=O)N[C@@H](C)C(=O)N[C@@H](CCC(N)=O)C(=O)NCC(=O)N1CCC[C@H]1C(=O)N[C@@H](CO)C(=O)N[C@@H](CO)C(=O)NCC(=O)N[C@@H](C)C(=O)N1CCC[C@H]1C(=O)N1CCC[C@H]1C(=O)N1CCC[C@H]1C(=O)N[C@@H](CO)C(=O)N[C@@H](CCCCN)C(N)=O)C(C)C)[C@@H](C)CC | Glucagon receptor (Mus musculus, UniProt Q61606) | cAMP | agonist | – | – | Emax | < 20% |
| CN1CCC[C@H]1c1cccnc1 | 5-hydroxytryptamine receptor 2C (HTR2C, Homo sapiens, UniProt P28335) | ligand displacement | – | – | 50 µM | inhibition | -24.7% |
| COc1cc2c3c(c1OC)-c1c(OC)ccc(Br)c1CC3N(C)CC2 (stereo not shown) | HTR2B | ligand displacement | – | radioligand | 10 µM | inhibition | 88% |
| CC(C)CC(=O)OC[C@H]1O[C@@](C#N)(c2ccc3c(N)ncnn23)[C@H](O)[C@@H]1O | HTR2B | cell-free assay | – | – | 20 µM | inhibition | 10% |
| c1cncc([C@@H]2CCCN2)c1 | HTR2B | ligand displacement | – | – | 50 µM | inhibition | -2.22% |
| COc1cc(C(F)(F)F)c(OC)cc1C1CCCNC1 (stereo not shown) | HTR2B | G protein activation | agonist | BRET | – | Emax | 84% |
| COc1cc2c(cc1OC)-c1c(OC)c(OC)cc3c1[C@H](C2)N(C)CC3 | HTR2B | ligand displacement | – | radioligand | 10 µM | inhibition | 92% |
| [2H]c1c([2H])c([C@]2([2H])CCCN2C(=O)C(C)(C)Oc2ccc3cn[nH]c3c2)c([2H])c([2H])c1C([2H])([2H])[2H] | Serine/threonine-protein kinase DCLK3 (DCLK3, Homo sapiens, UniProt Q9C098) | binding | – | competition with immobilised ligand | 1 µM | remaining binding | 86% |
| COc1cc2c3c(c1OC)-c1c(OC)ccc(O)c1CC3N(C)CC2 (stereo not shown) | HTR2B | ligand displacement | – | radioligand | 10 µM | inhibition | 86% |
| Nc1ncnc2c1ncn2[C@@H]1O[C@H](C[C@@H](N)CC[C@H](N)C(=O)O)[C@@H](O)[C@H]1O | mRNA cap guanine-N(7) methyltransferase (RNMT, Homo sapiens, UniProt O43148) | enzyme activity | inhibitor | – | 12.21 nM | inhibition | 13.7% |
